Active and inactive are the calls of the source. The rule behind the calls is not given here.
How the values were obtained:
Mus musculus [1] = test: Depression of forced motor activity in Swiss-Webster mouse at 60 mg/kg, ip after 30 mins by rotarod test relative to control; type: functional; details: route intraperitoneal
How it was run: (§1)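 Rotarod in mice: rod at 4 rpm for 30 sec, 6 rpm next 30 sec, then stepped up every 30 sec (max 50 rpm) until fall. Six mice at a time, four trials (two per day, 4–6 hr apart, two consecutive days); vehicle or compound ip 30 min before fourth trial. Time on rod as % of control; Student's t test, p < 0.05.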

Mus musculus [2] = test: Depression of forced motor activity in Swiss-Webster mouse at 15 mg/kg, ip after 30 mins by rotarod test relative to control; type: functional; details: route intraperitoneal; how it was run: as §1
Mus musculus [3] = test: Depression of spontaneous motor activity in Swiss-Webster mouse at 60 mg/kg, ip by photocell cage test relative to control; type: functional; details: route intraperitoneal
How it was run: (§2)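 Spontaneous activity in three photocell cages: two mice given the same ip dose placed per cage 10 min after rotarod start; 15-min count begun 5 min after placement. Each dose run in factorial design across all three cages to offset unit sensitivity. Counts expressed as % of control; Student's t test, p < 0.05.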

Rattus norvegicus [4] = test: Induction of ptosis in Wistar rat at 20 mg/kg, ip after 10 mins to 3 hrs; type: functional, organism-based; parameters: dose 20 mg/kg
How it was run: (§3)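 Male Wistar rats (175–225 g) were injected ip, with three treated rats and one control per dose. Compounds were in minimal 1.5 M NaH2PO4 diluted with water; the reference drug was in minimal 50% (w/v) tartaric acid-water. Gross behavior was observed. Respiratory rate, heart rate, rectal temperature and pupil size were measured at time points after dosing.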

Mus musculus [5] = test: Depression of forced motor activity in Swiss-Webster mouse at 30 mg/kg, ip after 30 mins by rotarod test relative to control; type: functional; details: route intraperitoneal; how it was run: as §1
Rattus norvegicus [6] = test: Depression of motor activity in Wistar rat at 20 mg/kg, ip after 0.5 to 1 hr; type: functional, organism-based; parameters: dose 20 mg/kg; how it was run: as §3
Rattus norvegicus [7] = test: Reduction in body temperature in Wistar rat at 20 mg/kg, ip relative to control; type: functional; details: route intraperitoneal; how it was run: as §3
Rattus norvegicus [8] = test: Reduction in startle response in Wistar rat at 20 mg/kg, ip after 0.5 to 1 hr; type: functional, organism-based; parameters: dose 20 mg/kg; how it was run: as §3
Mus musculus [9] = test: Depression of forced motor activity in ip dosed Swiss-Webster mouse after 30 mins by rotarod test relative to control; type: functional, organism-based
How it was run: (§4)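 Mice were dosed ip with vehicle or compound dissolved in a minimum of 1.5 M NaH2PO4 and diluted with water. On the rotarod, speed was 4 rpm for 30 sec, then 6 rpm for 30 sec, then increased every 30 sec up to a maximum of 50 rpm until the fall. Each mouse had four trials, two per day on two consecutive days, spaced 4–6 hr apart. The fourth trial was run 30 min after dosing. The read-out was trial time (sec) as % of control, with significance by Student's t test (p < 0.05).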

Rattus norvegicus [10] = test: Reduction of respiration rate in Wistar rat at 1 to 6 mg/kg, ip after 0.5 to 1 hr; type: functional, organism-based; details: 20 mg/kg, in the assay text read “20 mg/kg” for “1 to 6 mg/kg”; how it was run: as §3
[11] = Acute toxicity in ip dosed Swiss-Webster mouse administered as single dose after 7 days; type: organism-based; details: in vivo
How it was run: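 Mice given a single ip dose at each of four dose levels; lethality followed over 7 days; LD50 with 95% confidence limits estimated by the method of Weil. Compounds dissolved in minimal 1.5 M NaH2PO4, diluted with water; haloperidol in minimal 50% (w/v) tartaric acid-water.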

Rattus norvegicus [12] = test: Reduction of heart rate in Wistar rat at 1 to 6 mg/kg, ip after 0.5 to 1 hr; type: functional, organism-based; details: 20 mg/kg, in the assay text read “20 mg/kg” for “1 to 6 mg/kg”; how it was run: as §3
Mus musculus [13] = test: Depression of spontaneous motor activity in Swiss-Webster mouse at 30 mg/kg, ip by photocell cage test relative to control; type: functional; details: route intraperitoneal; how it was run: as §2
Rattus norvegicus [14] = test: Reduction in grip strength in Wistar rat at 20 mg/kg, ip after 0.5 to 1 hr; type: functional, organism-based; parameters: dose 20 mg/kg; how it was run: as §3
Mus musculus [15] = test: Depression of spontaneous motor activity in ip dosed Swiss-Webster mouse by photocell cage test relative to control; type: functional, organism-based
How it was run: (§5)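 Compound was dissolved in minimal 1.5 M NaH2PO4, diluted with water and given ip. Two mice given the same dose went into each of three photocell actophotometer cages 10 min after the rotarod test started. Counts were taken over 15 min, starting 5 min after placement. A factorial design across cages cancelled differences between units. Results were given as % of control, with significance by Student's t test (p < 0.05).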

Mus musculus [16] = test: Depression of spontaneous motor activity in Swiss-Webster mouse at 15 mg/kg, ip by photocell cage test relative to control; type: functional; details: route intraperitoneal; how it was run: as §2
Rattus norvegicus [17] = test: Reduction in rectal temperature in Wistar rat at 25 mg/kg, ip relative to control; type: functional; details: route intraperitoneal; how it was run: as §3
Mus musculus [18] = test: Depression of spontaneous motor activity in Swiss-Webster mouse at 12.5 mg/kg, ip by photocell cage test relative to control; type: functional; details: route intraperitoneal; how it was run: as §5
Mus musculus [19] = test: Acute toxicity in ip dosed Swiss-Webster mouse assessed as intense and prolonged convulsions administered as single dose after 72 hrs; type: organism-based; details: in vivo
Rattus norvegicus [20] = test: Induction of ptosis in Wistar rat at 25 mg/kg, ip after 2 hrs; type: functional, organism-based; parameters: dose 25 mg/kg; how it was run: as §3
Rattus norvegicus [21] = test: Depression of motor activity in Wistar rat at 25 mg/kg, ip; type: functional, organism-based; parameters: dose 25 mg/kg; how it was run: as §3
Rattus norvegicus [22] = test: Reduction in heart rate in Wistar rat at 25 mg/kg, ip; type: functional, organism-based; parameters: dose 25 mg/kg; how it was run: as §3
Mus musculus [23] = test: Depression of forced motor activity in Swiss-Webster mouse at 6.25 mg/kg, ip after 30 mins by rotarod test relative to control; type: functional; details: route intraperitoneal; how it was run: as §4
Rattus norvegicus [24] = test: Increase in salivation in Wistar rat at 25 mg/kg, ip after 2 hrs; type: functional, organism-based; parameters: dose 25 mg/kg; how it was run: as §3
Mus musculus [25] = test: Depression of forced motor activity in Swiss-Webster mouse at 12.5 mg/kg, ip after 30 mins by rotarod test relative to control; type: functional; details: route intraperitoneal; how it was run: as §4
Mus musculus [26] = test: Depression of spontaneous motor activity in Swiss-Webster mouse at 6.25 mg/kg, ip by photocell cage test relative to control; type: functional; details: route intraperitoneal; how it was run: as §5
Rattus norvegicus [27] = test: Induction of ptosis in Wistar rat at 25 mg/kg, ip after 0.5 to 1 hr; type: functional, organism-based; parameters: dose 25 mg/kg; how it was run: as §3
Mus musculus [28] = test: Depression of forced motor activity in Swiss-Webster mouse at 25 mg/kg, ip after 30 mins by rotarod test relative to control; type: functional; details: route intraperitoneal; how it was run: as §4
Mus musculus [29] = test: Depression of spontaneous motor activity in Swiss-Webster mouse at 25 mg/kg, ip by photocell cage test relative to control; type: functional; details: route intraperitoneal; how it was run: as §5
Rattus norvegicus [30] = test: Reduction in respiratory rate in Wistar rat at 25 mg/kg, ip; type: functional, organism-based; parameters: dose 25 mg/kg; how it was run: as §3
Rattus norvegicus [31] = test: Increase in salivation in Wistar rat at 25 mg/kg, ip after 0.5 to 1 hr; type: functional, organism-based; parameters: dose 25 mg/kg; how it was run: as §3
Mus musculus [32] = test: Depression of forced motor activity in Swiss-Webster mouse at 5 mg/kg, ip after 30 mins by rotarod test relative to control; type: functional; details: route intraperitoneal; how it was run: as §1
Rattus norvegicus [33] = test: Reduction in body temperature in Wistar rat at 1 to 6 mg/kg, ip relative to control; type: functional; details: dose mg/kg 6; route intraperitoneal; in the assay text read “6 mg/kg” for “1 to 6 mg/kg”; how it was run: as §3
Mus musculus [34] = test: Acute toxicity in ip dosed Swiss-Webster mouse assessed as tremor administered as single dose after 72 hrs; type: organism-based; details: in vivo
Mus musculus [35] = test: Depression of spontaneous motor activity in Swiss-Webster mouse at 2.5 mg/kg, ip by photocell cage test relative to control; type: functional; details: route intraperitoneal; how it was run: as §5
Mus musculus [36] = test: Depression of spontaneous motor activity in Swiss-Webster mouse at 5 mg/kg, ip by photocell cage test relative to control; type: functional; details: route intraperitoneal; how it was run: as §2
Mus musculus [37] = test: Depression of spontaneous motor activity in Swiss-Webster mouse at 10 mg/kg, ip by photocell cage test relative to control; type: functional; details: route intraperitoneal; how it was run: as §2
Mus musculus [38] = test: Acute toxicity in ip dosed Swiss-Webster mouse assessed as death administered as single dose after 72 hrs; type: organism-based; details: in vivo
Rattus norvegicus [39] = test: Depression of motor activity in Wistar rat at 1 to 6 mg/kg, ip; type: functional, organism-based; how it was run: as §3
Mus musculus [40] = test: Acute toxicity in ip dosed Swiss-Webster mouse assessed as ataxia administered as single dose after 72 hrs; type: organism-based; details: in vivo
Mus musculus [41] = test: Depression of forced motor activity in Swiss-Webster mouse at 2.5 mg/kg, ip after 30 mins by rotarod test relative to control; type: functional; details: route intraperitoneal; how it was run: as §4
Mus musculus [42] = test: Depression of forced motor activity in Swiss-Webster mouse at 10 mg/kg, ip after 30 mins by rotarod test relative to control; type: functional; details: route intraperitoneal; how it was run: as §1
Rattus norvegicus [43] = test: Induction of ptosis in Wistar rat at 1 to 6 mg/kg, ip; type: functional, organism-based; details: in the assay text read “6 mg/kg” for “1 to 6 mg/kg”; how it was run: as §3

O=C(c1ccc(F)cc1)[C@@H]1CCN2CCCC[C@@H]2C1 (single isomer, unassigned)
Activity (Mus musculus [1]): 4.8%
Activity (Mus musculus [2]): 26.5%
Activity (Mus musculus [3]): 0%
Activity (Rattus norvegicus [4]): Active
Activity (Mus musculus [5]): 15.2%
Activity (Rattus norvegicus [6]): Active
T (Rattus norvegicus [7]): 3 °C
Activity (Rattus norvegicus [8]): Active
Activity (Mus musculus [9]): Dose-dependent effect
Activity (Rattus norvegicus [10]): Active
LD50 at 168 h [11]: 193 mg/kg
Activity (Rattus norvegicus [12]): Active
Activity (Mus musculus [13]): 9.6%
Activity (Rattus norvegicus [14]): Active
Activity (Mus musculus [15]): Dose-dependent effect
Activity (Mus musculus [16]): 2.5%

O=C(c1ccc(F)cc1)[C@H]1CCN2CCCC[C@@H]2C1 (single isomer, unassigned)
T (Rattus norvegicus [17]): 2.9 °C
Activity (Mus musculus [18]): 48.5%
Activity (Mus musculus [19]): Toxic
Activity (Rattus norvegicus [20]): inactive
Activity (Rattus norvegicus [21]): Active
Activity (Rattus norvegicus [22]): Active
Activity (Mus musculus [23]): 65.6%
Activity (Rattus norvegicus [24]): inactive
Activity (Mus musculus [25]): 55.5%
Activity (Mus musculus [26]): 95.6%
Activity (Rattus norvegicus [27]): Active
Activity (Mus musculus [9]): Dose-dependent effect
Activity (Mus musculus [28]): 23%
LD50 at 168 h [11]: 86.1 mg/kg
Activity (Mus musculus [29]): 10.2%
Activity (Rattus norvegicus [30]): Active
Activity (Mus musculus [15]): Dose-dependent effect
Activity (Rattus norvegicus [31]): Active

O=C(CCCN1CCC(O)(c2ccc(Cl)cc2)CC1)c1ccc(F)cc1 [HALOPERIDOL]
Activity (Mus musculus [32]): 79.4%
T (Rattus norvegicus [33]): 2 °C
Activity (Mus musculus [34]): Toxic
Activity (Mus musculus [35]): 27.6%
Activity (Mus musculus [36]): 13%
Activity (Mus musculus [37]): 0.2%
Activity (Mus musculus [38]): Toxic
Activity (Rattus norvegicus [39]): Active
Activity (Mus musculus [40]): Toxic
Activity (Mus musculus [41]): 99.3%
Activity (Mus musculus [42]): 26.4%
Activity (Rattus norvegicus [43]): Active
LD50 at 168 h [11]: 49.7 mg/kg
